23 molecules from ChEMBL document CHEMBL1156753, “Structural studies of pterin-based inhibitors of dihydropteroate synthase” (J Med Chem, 2010) can be followed below.

Experiment [1] deals with T1, Dihydropteroate synthase (Bacillus anthracis) (UniProt Q81VW8).
T1 sequence (whole entry): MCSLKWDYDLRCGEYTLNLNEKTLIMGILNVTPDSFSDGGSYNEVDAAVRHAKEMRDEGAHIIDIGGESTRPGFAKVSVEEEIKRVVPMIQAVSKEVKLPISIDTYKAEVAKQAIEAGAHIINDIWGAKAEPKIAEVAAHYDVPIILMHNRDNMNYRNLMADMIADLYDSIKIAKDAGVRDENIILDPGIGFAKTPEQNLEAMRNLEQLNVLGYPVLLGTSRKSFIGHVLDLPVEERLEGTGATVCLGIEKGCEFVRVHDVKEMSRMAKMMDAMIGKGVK
Nature of the experiment: Inhibition of Bacillus anthracis DHPS expressed in Escherichia coli BL21 (DE3) at 500 uM after 30 mins. The method, boiled down:
(§1)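 Reaction held 5 μM 14C pABA, 10 μM enzymatically prepared dihydropterin diphosphate, 10 mM MgCl2, 2% DMSO, 50 mM HEPES pH 7.6, 10 ng DHPS. Product was separated by PEI-cellulose TLC and quantified by phosphorimaging as percent inhibition.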

Experiment [2] addresses T2, Dihydropteroate synthase (Bacillus anthracis, UniProt Q81VW8).
T2 sequence (Q81VW8 whole entry): T1 sequence (whole entry)
In words: Inhibition of Bacillus anthracis DHPS expressed in Escherichia coli BL21 (DE3) after 30 mins. A digest of the protocol:
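Radiometric assay at 37 °C for 30 min: 5 μM 14C pABA, 10 μM enzymatically prepared dihydropterin diphosphate, 10 mM MgCl2, 2% DMSO, 50 mM HEPES pH 7.6, 5 ng DHPS, over a range of inhibitor concentrations. The reaction was stopped with acetic acid on ice. 14C dihydropteroate was separated from pABA by PEI-cellulose TLC and quantified by phosphorimaging. IC50 was obtained by curve fitting.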

The target in experiment [3] is T1, Dihydropteroate synthase (Bacillus anthracis). In words: Inhibition of Bacillus anthracis DHPS expressed in Escherichia coli BL21 (DE3) at 250 uM after 30 mins. The method, boiled down:
as §1

The target in experiment [4] is T2, Dihydropteroate synthase. In words: Binding affinity to Bacillus anthracis DHPS expressed in Escherichia coli BL21 (DE3) after 30 mins by isothermal titration calorimetry. A digest of the protocol: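 ITC at 25 °C in 40 mM HEPES, 4 mM MgCl2, pH 7.6; 5% DMSO added to the buffer for the inhibitor titration. Protein was dialyzed against 50 mM HEPES, 5 mM MgCl2, pH 7.6. Nineteen injections of 500 μM ligand went into 20 μM DHPS. Kd was fitted to a one-site binding model.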
(ITC needs no label: the signal is the heat of the interaction.)

For the molecule `Nc1nc2nc3c(nc2c(=O)[nH]1)CCCC3`, the inhibition (as a rule, the change of the read-out against control, counted positive when it falls) in experiment [1] came out at 31%.
The same measure, in the same setting: next, `Nc1nc(NCCCOc2ccc(C(=O)O)cc2)c(N=O)c(=O)[nH]1`: 79%.
On the same count and under the same terms, the value for `Nc1nc2ncc(C(=O)O)nc2c(=O)[nH]1` was 37%; that for `NC(=O)c1nc[nH]c1C(N)=O` was 32%.
With `Nc1nc2ncc(CCNc3ccc(C(=O)O)cc3)nc2c(=O)[nH]1`, the inhibition in experiment [1] was determined as 76%. Moreover, 87.1 µM corresponded to half-maximal inhibition in experiment [2] (IC50).
Take `CNc1nc(N)[nH]c(=O)c1[N+](=O)[O-]`: the inhibition in experiment [1] stood at 53%.
In the case of `Nc1nc(N)c([N+](=O)[O-])c(=O)[nH]1`, the IC50 – broadly, the concentration that inhibits the measured activity by half – in experiment [2] was 109 µM. This molecule came in with an inhibition in experiment [3] of 80%.
`Nc1ccc2nc(CCc3nc4ccc(N)cc4[nH]3)[nH]c2c1` yielded an inhibition in experiment [1] of 62%.
The molecule `Cn1c(=O)c2nc(C=O)c(=O)[nH]c2n(C)c1=O` had an inhibition in experiment [1] of 44%.
In experiment [1], `Nc1nc2c(c(=O)[nH]1)N=C(CCNc1ccc(C(=O)O)cc1)CN2` gave an inhibition of 100%. In addition, half-maximal inhibition in experiment [2] (IC50) required 25.9 µM.
Molecule `Cc1cc(/C=C2/C(=O)N=C(O)N=C2O)c(C)n1C` showed an inhibition in experiment [1] of 35%.
Turning to `Nc1ccc(C(=O)O)cc1` [AMINOBENZOIC ACID], the Kd – broadly, a measure of binding affinity in units of concentration – in experiment [4] was determined as 5.62 µM.
With `CN1CC=Nc2c1nc(N)[nH]c2=O`, the inhibition in experiment [1] was found to be 76%. Also, in experiment [2], the IC50 is 86.7 µM.
Take `Nc1nc2[nH]c(S)nc2c(=O)[nH]1`: the inhibition in experiment [3] turned out to be 0%.
As to `CC(C(=O)O)c1nn(C)c2nc(N)[nH]c(=O)c2c1=O` (centres undefined), in experiment [1], the inhibition was 97%. For the same molecule, in experiment [2], half-maximal inhibition (IC50) required 19.8 µM.
`CC1CNc2nc(N)[nH]c(=O)c2N1` (centres undefined) had an inhibition in experiment [1] of 67%.
`Nc1nc2[nH]c(=O)c(C(=O)O)nc2c(=O)[nH]1` showed an inhibition in experiment [1] of 70%. Moreover, the IC50 in experiment [2] was 269 µM.
In turn, `Nc1nc(N)c(N=O)c(=O)[nH]1` registered an IC50 in experiment [2] of 8 µM. In experiment [3], this molecule returned an inhibition of 81%.
`Nc1nnc(N)c2[nH]cnc12` showed an inhibition in experiment [1] of 32%. This molecule displayed an IC50 in experiment [2] of more than 500 µM.
For `CN1CC(CC(C)(C)O)=Nc2c1nc(N)[nH]c2=O` the same measures were 54% and 215 µM.
Molecule `CN1CC(C(=O)O)=Nc2c1nc(N)[nH]c2=O` gave an IC50 in experiment [2] of 32.4 µM. Further, in experiment [3], the inhibition was 93%. This molecule yielded a Kd in experiment [4] of 5.26 µM.
In experiment [1], `Nc1ncc(Oc2ccccc2)c(=O)[nH]1` returned an inhibition of 37%.
Molecule `Cn1c(=O)c2nc(C(=O)O)c(=O)[nH]c2n(C)c1=O` yielded an inhibition in experiment [1] of 33%.
